UCH37 inh = blocks the human deubiquitinase UCH37 | inhibition, % (concentration not given with the values) | purified proteasome/UCH37, Ub-AMC cleavage fluorescence | hit rate 0.33% among 330,000;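 active means mean inhibition over replicate wells above about 20%, limit read from the data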
Target sequence (Q9Y5K5 whole entry, looked up): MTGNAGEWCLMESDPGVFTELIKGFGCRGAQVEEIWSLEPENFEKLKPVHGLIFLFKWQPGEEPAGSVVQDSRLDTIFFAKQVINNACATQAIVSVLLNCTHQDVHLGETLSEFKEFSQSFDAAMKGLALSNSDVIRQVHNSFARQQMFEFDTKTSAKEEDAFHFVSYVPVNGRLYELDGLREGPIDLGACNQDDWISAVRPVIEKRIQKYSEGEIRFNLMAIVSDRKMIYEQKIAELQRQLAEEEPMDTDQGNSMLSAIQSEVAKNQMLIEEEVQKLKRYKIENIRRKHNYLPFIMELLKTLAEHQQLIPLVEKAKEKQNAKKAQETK
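Assay system: Proteasome-bound UCH37. Buffer or medium: pH 7.4 Tris-HCl (50 mM) with ovalbumin, ATP-MgCl2, DTT. Incubation: 30 min preincubation with enzyme, 25 min cleavage at room temperature. Measured by: fluorescence, ex 355 nm, em 460 nm. Read-out basis: percent inhibition. Control set: wells without proteasome as full block, compound-free enzyme plus substrate as uninhibited.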
A3G deaminase = inhibitors of human APOBEC3G DNA deaminase. Q9HC16. recombinant A3G, ssDNA deamination FAM/TAMRA fluorescence. inhibition, % at 20 µM. hit rate 0.28% among 330,000;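 active means inhibition of at least 40% at 20 µM, with no more than 30% in the related APOBEC3A deaminase screen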
A3A deaminase = blocks human APOBEC3A ssDNA deamination; P31941; recombinant A3A, FAM/TAMRA ssDNA deamination fluorescence; inhibition, % at 20 µM; hit rate 0.41% among 330,000; AID 493011;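 active means at least 40% inhibition at 20 µM here, with at most 30% in a related deaminase screen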
GASC-1 inh = human JMJD2C demethylase inhibition. Q9H3R0. GST-JMJD2C(1-420) H3K9me3 demethylation, DELFIA europium. inhibition, % at 2.35 µM. hit rate 0.069% among 330,000;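 active means more than half of a compound's replicate wells show inhibition beyond 50%, single wells judged on their own value; inconclusive means some, but no more than half, of replicates pass 50% inhibition; inactive means no replicate passes 50% inhibition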;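 further: signal counts dimethyl H3K9 product captured on neutravidin plate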
Target sequence (Q9H3R0 1-420 limits assumed): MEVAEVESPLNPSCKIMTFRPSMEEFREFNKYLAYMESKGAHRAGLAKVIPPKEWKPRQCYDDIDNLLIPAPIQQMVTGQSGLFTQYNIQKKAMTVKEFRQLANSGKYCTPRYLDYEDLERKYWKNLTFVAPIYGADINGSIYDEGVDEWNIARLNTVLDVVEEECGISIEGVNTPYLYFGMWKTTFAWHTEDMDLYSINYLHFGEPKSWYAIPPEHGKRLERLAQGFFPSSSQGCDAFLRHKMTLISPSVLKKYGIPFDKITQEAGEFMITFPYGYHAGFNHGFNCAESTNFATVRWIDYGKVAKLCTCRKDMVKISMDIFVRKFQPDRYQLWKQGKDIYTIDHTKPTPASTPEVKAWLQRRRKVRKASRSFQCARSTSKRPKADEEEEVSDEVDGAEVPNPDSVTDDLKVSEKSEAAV
UCH37 reconfirm = confirmation of human UCH37 deubiquitinating enzyme inhibitors; inhibition, % at 20 µM; hit rate 27% among 480; Proteasome-bound UCH37, Ub-AMC cleavage fluorescence; shares compounds with UCH37 inh;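 active means average inhibition over replicates above about 50%, so the earlier screening hit is confirmed, limit read from the data; inactive means the rest, counted as false positives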;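 further: based on cleavage rate fitted by regression over a 30 min kinetic read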
Large screens that a line does not name were inactive (follow-up assays come after a bar, where shown). An excerpt weighted towards active compounds, which were near 0.97% of everything screened.

CC(=NNS(C)(=O)=O)c1ccc(C)cc1	none (no result: A3G deaminase, A3A deaminase, GASC-1 inh)
COc1cc(C=NNS(=O)(=O)c2ccc(C(C)(C)C)cc2)cc([N+](=O)[O-])c1O	none (no result: A3G deaminase, A3A deaminase, GASC-1 inh)
COc1cccc(NC2=C(Cl)C(=O)OC2OC(=O)c2ccco2)c1 (stereo not given)	UCH37 inh 37 | UCH37 reconfirm inactive
CCOC(=O)C1C(=NO)CC(C)(O)C(C(=O)OCC)C1c1ccc(OC)c(OC)c1 (stereo not given)	none (no result: A3G deaminase, A3A deaminase, GASC-1 inh)
CCOC(=O)/C(C#N)=C\C=C1C=CN(C)C=C1	none (no result: UCH37 inh) | UCH37 reconfirm inactive
CC(=O)Nc1nc(SCC(=O)NCc2ccc(F)cc2)[nH]c(=O)c1NC(=O)c1cccs1	UCH37 inh 43 | UCH37 reconfirm inactive
O=C(O)CC1S/C(=N/N=C/C=C/c2ccccc2)NC1=O (stereo not given)	UCH37 inh 25 | UCH37 reconfirm inactive
Cc1[nH]n(-c2ccccc2)c(=O)c1C(C[N+](=O)[O-])c1ccc(Cl)cc1 (stereo not given)	UCH37 inh 41.5 | UCH37 reconfirm inactive
CC(Oc1ccccc1)C(=O)N=Nc1c(O)[nH]c2ccc([N+](=O)[O-])cc12 (stereo not given)	UCH37 inh 67 | UCH37 reconfirm inactive
O=C1c2ccccc2-c2nc3ccccc3nc21	UCH37 inh 45 | UCH37 reconfirm inactive
O=C1C(Cl)=C(NCCc2ccccc2)C(=O)c2ccccc21	UCH37 inh 76.1 (no result: A3G deaminase, A3A deaminase, GASC-1 inh) | UCH37 reconfirm 86.7
Cc1ccc(C2CC(=O)C=C(NCc3ccccc3)C2)cc1 (stereo not given)	none
Cc1ccc2cc(C=NNC(=O)c3ccccc3O)c(Cl)nc2c1	none (no result: A3G deaminase, A3A deaminase, GASC-1 inh)
O=S(=O)(c1ccc2c(c1)CCCN2)N1CCCC2CCCCC21 (stereo not given)	none
O=C1C=C(Nc2ccc(F)cc2)c2ccccc2C1=O	UCH37 inh 57 | UCH37 reconfirm inactive
CCN(CC)CCCNC1=C(Cl)C(=O)c2ccccc2C1=O	UCH37 inh 27.1 | UCH37 reconfirm inactive
CCC(C)[C@H](NC(=O)OC(C)(C)C)C(=O)NN=CC1=Cc2ccccc2OC1 (stereo not given in full)	none (no result: A3G deaminase, A3A deaminase, GASC-1 inh)
CC1(C)Oc2ccc3ccc(=O)oc3c2/C(=C/O)C1=O	none
COc1cc(C2C(C(=O)c3ccc(C)o3)=C(O)C(=O)N2c2cc(C)on2)ccc1O (stereo not given)	UCH37 inh 46 | UCH37 reconfirm inactive
CCOC(=O)c1cnc(N=CN(C)C)s1	none (no result: A3G deaminase, A3A deaminase, GASC-1 inh)
CC1=NN(c2ccccc2)C(=O)/C1=C/C=C/C=C/N(C)C	UCH37 inh 32 | UCH37 reconfirm inactive
Cc1ccsc1C=NNC(=O)CC(=O)NCc1ccccc1	none (no result: A3G deaminase, A3A deaminase, GASC-1 inh)
O=C(NN=CC1CCCCC1)c1ccccc1-n1cccc1	none (no result: A3G deaminase, A3A deaminase, GASC-1 inh)
C[n+]1ccccc1/C=C/c1c(F)cccc1F	none (no result: A3G deaminase, A3A deaminase)
CN1C(=O)/C(=C\C=C2/CCCN2C)N(C)C1=S	UCH37 inh 39 | UCH37 reconfirm inactive
CCN1C(=NCCc2ccc(Br)cc2)N[C@@H](c2ccccc2)[C@H](C(=O)OC)[C@H]1C	none
Brc1cc2ccccc2[n+](Cc2ccccc2)c1	none
C[n+]1ccc(C=NNc2nc(Cl)c(C#N)c(Cl)c2Cl)cc1	UCH37 inh 25 (no result: A3G deaminase, A3A deaminase, GASC-1 inh) | UCH37 reconfirm inactive
CCCCn1c(N)c(N(CC(C)C)C(=O)c2cc(-c3ccc(OC)c(OC)c3)nc3ccccc23)c(=O)[nH]c1=O	none
COc1ccc(NC(=O)C2CC(=O)OC23CCCCC3)cc1 (stereo not given)	none
Cc1ccc(NS(=O)(=O)c2ccc3c(c2)C(=O)c2ccccc2C3=O)c(C)c1	none (no result: A3G deaminase, A3A deaminase)
CCn1c(=O)c(C(=O)CN2CCN(S(=O)(=O)c3ccccc3)CC2)c(N)n(Cc2ccccc2)c1=O	none
O=C(O)c1cccc(NC2=C(Cl)C(=O)c3ccccc3C2=O)c1	UCH37 inh 46.0 (no result: A3G deaminase, A3A deaminase) | UCH37 reconfirm inactive
Cc1ccc(NC2=CC(=O)C(=O)c3ccccc32)c(C)c1	UCH37 inh 36 | UCH37 reconfirm inactive
Cn1cc(C=O)c2cc(F)ccc21	none
O=C(NN=Cc1ccc2c(c1)OCO2)c1ccc(Br)o1	none (no result: A3G deaminase, A3A deaminase, GASC-1 inh)
NC1=CC(=O)C(=O)c2ccccc21	UCH37 inh 44 (no result: A3G deaminase, A3A deaminase, GASC-1 inh) | UCH37 reconfirm 58
Cn1cnc([N+](=O)[O-])c1Nc1ccc(O)cc1	UCH37 inh 52 | UCH37 reconfirm inactive
COC(=O)c1cccc(-c2ccc(C(c3c(C)[nH][nH]c3=O)c3c(C)[nH][nH]c3=O)o2)c1	UCH37 inh 39.9 | UCH37 reconfirm 57.4
O=C(NN=Cc1ccc([N+](=O)[O-])o1)c1cncc(Br)c1	none (no result: A3G deaminase, A3A deaminase, GASC-1 inh)
C/C(C=NNC(=O)c1cc(-c2cccnc2)nc2c1c(C)nn2-c1ccccc1)=C\c1ccccc1	none (no result: A3G deaminase, A3A deaminase, GASC-1 inh)
CCOC(=O)NN=C(C)c1ccc([N+](=O)[O-])o1	none (no result: A3G deaminase, A3A deaminase, GASC-1 inh)
COc1ccccc1/C=C\C=Nn1c(-c2ccc(Cl)cc2Cl)n[nH]c1=S	none (no result: A3G deaminase, A3A deaminase, GASC-1 inh)
CCN1C(=O)/C(=C/C=C2/CCCN2C)OC1=S	UCH37 inh 29 | UCH37 reconfirm inactive
C[n+]1ccccc1/C=C/c1ccc(C#N)cc1	none (no result: A3G deaminase, A3A deaminase)
O=C(CSC(=S)N1CCCCC1)c1ccccc1	UCH37 inh 39 | UCH37 reconfirm inactive
Cc1[nH][nH]c(=O)c1C(c1ccc(-c2ccc(Cl)c(C(=O)O)c2)o1)c1c(C)[nH][nH]c1=O	UCH37 inh 30.1 (no result: A3G deaminase, A3A deaminase, GASC-1 inh) | UCH37 reconfirm inactive
COc1ccc(NC(=O)C2CCCCN2N)cc1OC (stereo not given)	UCH37 inh 29 | UCH37 reconfirm inactive
O=C(/C=C/c1ccccc1)OCC(=O)N1CCCC1	none
CC(C)NC(=S)NN=Cc1ccc2c(c1)OCCO2	none (no result: A3G deaminase, A3A deaminase, GASC-1 inh)
CN1CCN(C2=CC3=CC(=C(C#N)C#N)CCC3CC2)CC1 (stereo not given)	UCH37 inh 26 (no result: A3G deaminase, A3A deaminase, GASC-1 inh) | UCH37 reconfirm inactive
CCOC(=O)c1c2c(n(C)c1C)C(=O)C(=O)c1ccc(Br)cc1-2	UCH37 inh 55.7 | UCH37 reconfirm 69.7
O=C(N=Nc1c(O)[nH]c2ccc([N+](=O)[O-])cc12)c1ccccc1[N+](=O)[O-]	UCH37 inh 61 | UCH37 reconfirm inactive
O=C(CS(=O)(=O)c1ccccc1)Nc1ccc(Cl)cn1	none
CCOc1ccc(/C=C2/SC(=S)N(C(C(=O)O)c3ccccc3)C2=O)cc1OCC (stereo not given)	UCH37 inh 51 (no result: A3G deaminase, A3A deaminase, GASC-1 inh) | UCH37 reconfirm inactive
Cc1ccc(C=NNC(=O)c2sccc2OCc2ccc(F)cc2)cc1	none (no result: A3G deaminase, A3A deaminase, GASC-1 inh)
COc1ccc(/C=C/C(=O)Oc2cccc(C=NNC(=O)c3cccc(F)c3)c2)cc1	none (no result: A3G deaminase, A3A deaminase, GASC-1 inh)
O=C(O)c1cccc(CN2C(=O)S/C(=C/c3ccccc3[N+](=O)[O-])C2=O)c1	UCH37 inh 80 | UCH37 reconfirm inactive
CCOc1cc(/C=N\NC(=O)c2ccc(C)nc2)cc([N+](=O)[O-])c1O	none (no result: UCH37 inh)
CC(C)=CCCC(C)NC(=O)NC1CCCCC1 (stereo not given)	UCH37 inh 21 | UCH37 reconfirm 67
CCOc1cc(C=NNC(=O)c2ccc(C)nc2)cc([N+](=O)[O-])c1O	UCH37 inh 27 (no result: A3G deaminase, A3A deaminase, GASC-1 inh) | UCH37 reconfirm inactive
O=C(c1cccs1)N1CCN(S(=O)(=O)N2CCOCC2)CC1	UCH37 inh 36 | UCH37 reconfirm inactive
O=S(=O)(NCCC1=CCCCC1)c1cccc(S(=O)(=O)N2CCOCC2)c1	UCH37 inh 58.0 | UCH37 reconfirm 59.5
